{
  "source": "ChEMBL document CHEMBL2016463",
  "about": "“A Novel (18)F-Labeled Imidazo[2,1-b]benzothiazole (IBT) for High-Contrast PET Imaging of β-Amyloid Plaques” (ACS Med Chem Lett, 2011)",
  "key": {"Cortex [1]": {"test_system": "Cortex", "test": "Binding affinity to amyloid beta plaque in APP/PS1 Alzheimer's disease mouse brain cortex at 4 MBq after 45 mins postinjection by immunohistochemistry analysis relative to control", "assay_type": "functional, organism-based", "parameters": "dose or concentration left out as unconfirmed", "settings": "tested as the 3H-labelled form"}, "Brain [2]": {"test_system": "Brain", "test": "Ratio of drug uptake in Alzheimer's disease patient brain to healthy human brain", "assay_type": "ADME, tissue-based", "settings": "in vivo"}, "Cortex [3]": {"test_system": "Cortex", "test": "Drug uptake in APP/PS1 Alzheimer's disease mouse brain cortex at 13.5 MBq at 45 mins postinjection by dual label autoradiography relative to control", "assay_type": "ADME, organism-based", "settings": "in vivo, 0.75 h", "method_in_brief": "(§1)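 Multimodal study of one 25-month-old APP/PS1 Tg mouse, with a 28-month-old control. Tail-vein coinjection of 18F tracer plus [3H]-reference: 13.5 + 4.0 MBq (Tg) or 10.0 + 3.7 MBq (control). Mice underwent µPET/CT for 45 min in list mode and were killed at 45 min. Ex vivo work included regional brain biodistribution and dual-label (3H/18F) digital autoradiography on 12 µm axial sections.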"}, "Cortex [4]": {"test_system": "Cortex", "test": "Drug uptake in APP/PS1 Alzheimer's disease mouse brain cortex at 13.5 MBq at 45 mins postinjection by uPET/CT analysis relative to control", "assay_type": "ADME, organism-based", "settings": "in vivo, 0.75 h", "method_in_brief": "as §1"}, "Brain [5]": {"test_system": "Brain", "test": "Drug uptake in Balb-C mouse brain at 4 to 6 MBq, iv after 5 mins by gamma counting relative to [11C]Pittsburgh compound B", "assay_type": "ADME, organism-based", "settings": "in vivo", "method_in_brief": "(§2)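 Male Balb-C mice received tracer or [11C] reference. Brain uptake was measured at 5 and 30 min pi and reported as mean ± SD, n ≥ 4.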"}, "[6]": {"target": "T1, Amyloid-beta precursor protein (Homo sapiens, UniProt P05067)", "T1 sequence (P05067 whole entry)": "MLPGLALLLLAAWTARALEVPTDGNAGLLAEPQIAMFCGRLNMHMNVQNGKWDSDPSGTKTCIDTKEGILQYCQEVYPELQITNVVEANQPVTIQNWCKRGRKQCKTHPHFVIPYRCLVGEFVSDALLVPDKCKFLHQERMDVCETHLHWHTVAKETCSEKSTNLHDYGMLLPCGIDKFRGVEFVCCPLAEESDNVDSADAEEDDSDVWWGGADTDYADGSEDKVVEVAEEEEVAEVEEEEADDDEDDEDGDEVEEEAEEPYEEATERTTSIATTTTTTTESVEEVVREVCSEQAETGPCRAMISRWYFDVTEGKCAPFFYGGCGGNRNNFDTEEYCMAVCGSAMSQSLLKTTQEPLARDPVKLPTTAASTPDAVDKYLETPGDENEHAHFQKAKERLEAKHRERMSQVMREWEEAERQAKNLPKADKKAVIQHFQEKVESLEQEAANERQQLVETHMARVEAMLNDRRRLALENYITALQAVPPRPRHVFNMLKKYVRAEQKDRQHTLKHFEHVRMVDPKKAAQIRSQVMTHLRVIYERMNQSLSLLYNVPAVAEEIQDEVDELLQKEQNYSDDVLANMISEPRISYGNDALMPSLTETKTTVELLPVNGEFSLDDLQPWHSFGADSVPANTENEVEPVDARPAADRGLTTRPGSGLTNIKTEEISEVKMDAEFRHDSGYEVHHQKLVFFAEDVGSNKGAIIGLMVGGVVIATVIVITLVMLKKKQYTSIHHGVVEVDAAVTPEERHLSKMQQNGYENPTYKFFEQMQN", "test": "Displacement of [3H]Pittsburgh compound B from human Abeta1-40 after 3 hrs by liquid scintillation counting"}, "[7]": {"test": "Metabolic stability in Balb-C mouse brain at 21 to 32 MBq, iv after 30 mins by gamma counting", "assay_type": "ADME, organism-based", "settings": "read-out: Stability", "method_in_brief": "(§3)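 Balb-C mice were sampled for blood and brain tissue at 10 and 30 min pi. Radioactivity speciation is given as % intact tracer.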"}, "Brain [8]": {"test_system": "Brain", "test": "Drug uptake in APP/PS1 Alzheimer's disease mouse brain cortex at 11.7 +/- 4.1 MBq at 36 to 45 mins postinjection by uPET analysis relative to control", "assay_type": "ADME, organism-based", "settings": "in vivo", "method_in_brief": "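APP/PS1 (homozygous) Tg mice, 24.0 ± 0.4 months old (n = 7), and age-matched C57B6/J controls, 25 ± 2 months old (n = 3). Each mouse got a single bolus of 18F tracer: 11.7 ± 4.1 MBq for Tg, 11.5 ± 3.4 MBq for controls. Images are µPET frames summed over 36–45 min pi, with CT overlaid on an MRI template. Cortical and cerebellar VOI TACs and cortex/cerebellum ratios were derived.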"}, "Brain [9]": {"test_system": "Brain", "test": "Drug uptake in Balb-C mouse brain at 4 to 6 MBq, iv after 30 mins by gamma counting relative to [11C]Pittsburgh compound B", "assay_type": "ADME, organism-based", "settings": "in vivo, 0.5 h", "method_in_brief": "as §2"}, "[10]": {"target": "T1, Amyloid-beta precursor protein", "test": "Displacement of [3H]Pittsburgh compound B from human Abeta1-42 after 3 hrs by liquid scintillation counting"}, "[11]": {"test": "Metabolic stability in Balb-C mouse blood at 21 to 32 MBq, iv after 30 mins by gamma counting", "assay_type": "ADME, organism-based", "settings": "read-out: Stability", "method_in_brief": "as §3"}, "[12]": {"test": "Metabolic stability in Balb-C mouse brain at 21 to 32 MBq, iv after 10 mins by gamma counting", "assay_type": "ADME, organism-based", "settings": "read-out: Stability", "method_in_brief": "as §3"}, "[13]": {"test": "Metabolic stability in Balb-C mouse blood at 21 to 32 MBq, iv after 10 mins by gamma counting", "assay_type": "ADME, organism-based", "settings": "read-out: Stability", "method_in_brief": "as §3"}, "Cortex [14]": {"test_system": "Cortex", "test": "Drug uptake in APP/PS1 Alzheimer's disease mouse brain cortex at 4 MBq at 45 mins postinjection by uPET/CT analysis relative to control", "assay_type": "ADME, organism-based", "settings": "in vivo, 0.75 h", "method_in_brief": "as §1"}, "Cortex [15]": {"test_system": "Cortex", "test": "Drug uptake in APP/PS1 Alzheimer's disease mouse brain cortex at 4 MBq at 45 mins postinjection by dual label autoradiography relative to control", "assay_type": "ADME, organism-based", "settings": "in vivo, 0.75 h", "method_in_brief": "as §1"}, "Cortex [16]": {"test_system": "Cortex", "test": "Binding affinity to amyloid beta plaque in APP/PS1 Alzheimer's disease mouse brain cortex at 13.5 MBq after 45 mins postinjection by immunohistochemistry analysis relative to control", "assay_type": "functional, organism-based", "parameters": "dose or concentration left out as unconfirmed", "settings": "tested as the 18F-labelled form"}},
  "note": "Calls of active or inactive are those of the source. The calls are words filed in the database; no cut-off is given here.",
  "data": [
    {"molecule": "CNc1ccc(-c2nc3ccc(O)cc3s2)cc1", "values": [
      {"measurement": "Activity", "setting": "Cortex [1]", "value": "Active"}
    ]},
    {"molecule": "CNc1ccc(/C=C/c2ccc(OCCOCCOCC[18F])cc2)cc1", "note": "[FLORBETABEN F18]", "values": [
      {"measurement": "Ratio", "setting": "Brain [2]", "value": 1.5}
    ]},
    {"molecule": "CNc1ccc(-c2cn3c(n2)sc2cc(OCC[18F])ccc23)cc1", "values": [
      {"measurement": "Drug uptake", "setting": "Cortex [3]", "value": "Active"},
      {"measurement": "Drug uptake", "setting": "Cortex [4]", "value": "Active"},
      {"measurement": "Drug uptake", "setting": "Brain [5]", "value": "Active"},
      {"measurement": "Ki", "setting": "[6]", "value": 2.1, "unit": "nM"},
      {"measurement": "remaining at 0.5 h", "setting": "[7]", "value": 88, "unit": "%"},
      {"measurement": "Drug uptake", "setting": "Brain [8]", "value": "Active"},
      {"measurement": "Drug uptake", "setting": "Brain [9]", "value": "Active"},
      {"measurement": "Ki", "setting": "[10]", "value": 3.2, "unit": "nM"},
      {"measurement": "remaining at 0.5 h", "setting": "[11]", "value": 5, "unit": "%"},
      {"measurement": "remaining at 10 min", "setting": "[12]", "value": 92, "unit": "%"},
      {"measurement": "remaining at 10 min", "setting": "[13]", "value": 12, "unit": "%"}
    ]},
    {"molecule": "CC(=C(C#N)C#N)c1ccc2cc(N(C)CC[18F])ccc2c1", "values": [
      {"measurement": "Ratio", "setting": "Brain [2]", "value": 1.3}
    ]},
    {"molecule": "[3H]Oc1ccc2nc(-c3ccc(NC)cc3)sc2c1", "values": [
      {"measurement": "Drug uptake", "setting": "Cortex [14]", "value": "Active"},
      {"measurement": "Drug uptake", "setting": "Cortex [15]", "value": "Active"}
    ]},
    {"molecule": "[11CH3]Nc1ccc(-c2nc3ccc(O)cc3s2)cc1", "note": "[PITTSBURGH COMPOUND B]", "values": [
      {"measurement": "Drug uptake", "setting": "Brain [5]", "value": "Active"},
      {"measurement": "Drug uptake", "setting": "Brain [9]", "value": "Active"}
    ]},
    {"molecule": "CNc1ccc(-c2cn3c(n2)sc2cc(OCCF)ccc23)cc1", "values": [
      {"measurement": "Activity", "setting": "Cortex [16]", "value": "Active"}
    ]}
  ]
}
